Assay results as given in ChEMBL document CHEMBL4732156, “Novel boronium salt exhibits substantial antibacterial activity when compared to a commercial quaternary ammonium disinfectant” (Bioorg Med Chem Lett, 2021).
Active and inactive are the calls of the source. No cut-off for these calls is given here.

Experiments:
[1] = test system: Escherichia coli; assay: Antibacterial activity against Escherichia coli ATCC 25922 assessed as reduction in bacterial growth incubated for 24 hrs by turbidity based analysis; format: functional
Outline: (§1)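 Broth microdilution in Mueller–Hinton broth. Agents start from 4.5% stocks and are diluted two-fold in deionized water. Final well range is 22.5 to 0.02 mg/mL; inoculum is about 5.0×10^5 CFU/mL from 18–24 h SBA colonies. Plates are incubated 18–24 h at 37 °C in ambient air at 100 rpm. MIC is the lowest concentration giving a clear well on mirrored 3X visual reading.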

[2] = test system: Escherichia coli; assay: Antibacterial activity against Escherichia coli ATCC 25922 at 1:128 dilution incubated for 24 hrs by disc diffusion method; format: functional, organism-based
Outline: (§2)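 Kirby-Bauer disc diffusion. 6 mm paper discs are loaded with 20 µL of the 1:8 (2.81 mg/mL) or 1:128 (0.17 mg/mL) dilution, dried 30 min and stored at 4–8 °C. A lawn of about 5.0×10^5 CFU/mL is swabbed onto Mueller–Hinton agar with the plate spinning. Plates are incubated 24 h at 37 °C and the inhibition zone is measured in mm by digital caliper.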

[3] = test system: Pseudomonas aeruginosa; assay: Antibacterial activity against Pseudomonas aeruginosa ATCC 27853 assessed as reduction in bacterial growth incubated for 24 hrs by turbidity based analysis; format: functional; outline: as §1
[4] = test system: Escherichia coli; assay: Antibacterial activity against Escherichia coli ATCC 25922 at 1:8 dilution incubated for 24 hrs by disc diffusion method; format: functional, organism-based; outline: as §2
[5] = test system: Pseudomonas aeruginosa; assay: Antibacterial activity against Pseudomonas aeruginosa ATCC 27853 at 1:128 dilution incubated for 24 hrs by disc diffusion method; format: functional, organism-based; outline: as §2
[6] = test system: Erythrocyte; assay: Induction of hemolysis in RBC (unknown origin) at higher concentration; format: cell-based
[7] = test system: Erythrocyte; assay: Induction of hemolysis in RBC (unknown origin) at lower concentration; format: cell-based
[8] = test system: Staphylococcus aureus; assay: Antibacterial activity against Staphylococcus aureus ATCC 29213 assessed as reduction in bacterial growth incubated for 24 hrs by turbidity based analysis; format: functional; outline: as §1
[9] = test system: Pseudomonas aeruginosa; assay: Antibacterial activity against Pseudomonas aeruginosa ATCC 27853 at 1:8 dilution incubated for 24 hrs by disc diffusion method; format: functional, organism-based; outline: as §2
[10] = test system: Pseudomonas aeruginosa; assay: Potency index, ratio of MIC of BacDown QAC to MIC of compound for antibacterial activity against Pseudomonas aeruginosa ATCC 27853 assessed as reduction in bacterial growth incubated for 24 hrs by turbidity based analysis; format: functional
[11] = test system: Pseudomonas aeruginosa; assay: Bactericidal activity against Pseudomonas aeruginosa ATCC 27853 incubated for 24 hrs followed by transferring and culturing on SBA plate and measured after 18 to 24 hrs by agar plate based analysis; format: functional; settings: time 42-48 hrs
Outline: (§3)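 After 24 h of microdilution (about 5.0×10^5 CFU/mL, Mueller–Hinton broth, 37 °C, 100 rpm), 100 µL from each clear well, including the MIC well, is spread on 5% sheep blood agar. Plates are incubated 18–24 h at 37 °C. MBC is the first concentration giving zero colonies.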

[12] = test system: Staphylococcus aureus; assay: Bactericidal activity against Staphylococcus aureus ATCC 29213 incubated for 24 hrs followed by transferring and culturing on SBA plate and measured after 18 to 24 hrs by agar plate based analysis; format: functional; settings: time 42-48 hrs; outline: as §3
[13] = test system: Escherichia coli; assay: Potency index, ratio of MIC of BacDown QAC to MIC of compound for antibacterial activity against Escherichia coli ATCC 25922 assessed as reduction in bacterial growth incubated for 24 hrs by turbidity based analysis; format: functional
[14] = test system: Staphylococcus aureus; assay: Antibacterial activity against Staphylococcus aureus ATCC 29213 assessed as zone of inhibition at 1:8 dilution incubated for 24 hrs by disc diffusion method; format: functional; outline: as §2
[15] = test system: Escherichia coli; assay: Bactericidal activity against Escherichia coli ATCC 25922 incubated for 24 hrs followed by transferring and culturing on SBA plate and measured after 18 to 24 hrs by agar plate based analysis; format: functional; settings: time 42-48 hrs; outline: as §3
[16] = test system: Staphylococcus aureus; assay: Antibacterial activity against Staphylococcus aureus ATCC 29213 assessed as zone of inhibition at 1:128 dilution incubated for 24 hrs by disc diffusion method; format: functional; outline: as §2
[17] = test system: Staphylococcus aureus; assay: Potency index, ratio of MIC of BacDown QAC to MIC of compound for antibacterial activity against Staphylococcus aureus ATCC 29213 assessed as reduction in bacterial growth incubated for 24 hrs by turbidity based analysis; format: functional

For `CCCCCCCCCCCCCCCC[N+](C)(C)[BH2-][N+](C)(C)C.I`, the MIC [1] was > 22500 µg/mL, the Activity [2] was “inactive” and the MIC [3] was > 22500 µg/mL. The Activity [4] was “inactive”, the Activity [5] was “inactive” and the Activity [6] was “Toxic”. For the same molecule, the Activity [7] was “Non-Toxic”, the MIC [8] was > 22500 µg/mL and the Activity [9] was “inactive”.
For `CCCCCCCCCCCCCCCC[N+](C)(C)[BH2-][N+](C)(C)Cc1ccccc1.I`, the MIC [1] was 40 µg/mL, the Ratio [10] was 8 and the Activity [2] was “inactive”. For the same molecule, the MBC [11] was 170 µg/mL, the MBC [12] was 40 µg/mL and the MIC [3] was 170 µg/mL. For the same molecule, the Ratio [13] was 4, the “inhibition zone (IZ)” value [14] was 14.8 mm and the Activity [4] was “inactive”. For the same molecule, the Activity [5] was “inactive”, the MBC [15] was 40 µg/mL and the Activity [6] was “Toxic”. For the same molecule, the Activity [7] was “Non-Toxic”, the “inhibition zone (IZ)” value [16] was 7.6 mm and the MIC [8] was 20 µg/mL. The Ratio [17] was 4 and the Activity [9] was “inactive”.
